Values after ≈ are worked out from the molar mass of the structure shown.
Assays:
Aqueous solubility = format: physicochemical; conditions: aqueous (water)
[1] = system: aspartate aminotransferase (AST); assay: Estimation of serum aspartate aminotransferase; format: in vivo, Wistar rats; conditions: 21 d oral, mean ± SEM
Procedure, shortened: (§1)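 Serum aminotransferases were measured colorimetrically with commercial kits (Reitman–Frankel method). Male Wistar rats (6/group) were dosed orally for 21 d in 1% sodium CMC, INH 150 mg/kg/day, test compounds equimolar. Blood was drawn retrobulbarly after an overnight fast on day 22. Mean ± SEM; one-way ANOVA with Dunnett's test versus the INH group.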

rat liver = assay: Histopathological analysis of rat liver; format: in vivo, Wistar rats; conditions: H&E-stained liver sections, 21 d oral
Procedure, shortened: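 Male Wistar rats (180-200 g), acclimatized 1 wk at 24 ± 1 °C, 45%-55% humidity, 12:12 h light/dark; 8 groups of 6. Oral dosing for 21 d as a suspension in 1% sodium CMC, with doses equimolar to the parent drug. On day 22, rats were fasted overnight, bled and sacrificed. Liver was washed in ice-cold saline, fixed in 10% formalin, sectioned, H&E-stained and photographed under light microscopy.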

[2] = system: superoxide dismutase (SOD); assay: Liver superoxide dismutase activity, hepatoprotective study; format: in vivo, Wistar rats; conditions: 21 d oral; for Level of SOD re-established: dose equimolar to INH 150 mg/kg/day
[3] = system: glutathione peroxidase (GSHPx); assay: Liver glutathione peroxidase, hepatoprotective study; format: in vivo, Wistar rats; conditions: 21 d oral; for Level of GSHPx re-established: dose equimolar to INH 150 mg/kg/day
[4] = system: alanine aminotransferase (ALT); assay: Estimation of serum alanine aminotransferase; format: in vivo, Wistar rats; conditions: 21 d oral, mean ± SEM
Procedure, shortened: as §1

malondialdehyde (MDA) = assay: Assay of lipid peroxidation products in liver; format: in vivo, Wistar rats; conditions: 21 d oral, treated groups vs INH-treated group
Procedure, shortened: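 Hepatic lipid peroxidation was measured as thiobarbituric-acid-reactive MDA (Ohkawa method). 1,1,3,3-tetraethoxypropane was the standard, and results were expressed as micromoles per gram of tissue. Livers came from male Wistar rats (6/group) given oral suspensions in 1% sodium CMC for 21 d, INH 150 mg/kg/day, test compounds equimolar. Mean ± SEM; one-way ANOVA/Dunnett versus the INH group.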

[5] = In vitro release in rat stomach homogenates; format: in vitro ADME; conditions: till 3 h
Procedure, shortened: (§2)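 Incubations in rat stomach homogenate ran up to 3 h; those in intestinal homogenate ran up to 6 h. Intact prodrug and released INH were quantified simultaneously by validated reverse-phase C18 HPLC using prodrug-specific mobile phases at 1 mL/min with UV detection. Percent hydrolysed and INH released came from calibration curves. Rate constants, half-lives and kinetic order were calculated; samples were run in triplicate.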

[6] = In vitro release kinetics in rat intestinal homogenates; format: in vitro ADME; conditions: for % Prodrug hydrolysed / K ± SD (hydrolysis rate constant): rat intestinal homogenates; for % Prodrug hydrolysed: over 6 h; for K ± SD (hydrolysis rate constant): first-order kinetics, average of three readings; for half-life: rat, intestinal homogenates
Procedure, shortened: as §2

[7] = In vitro stability in phosphate buffer; format: physicochemical; conditions: 0.05 mol/L phosphate buffer, 37 °C, till 6 h, HPLC
Procedure, shortened: (§3)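 5 mL aliquots were replaced with fresh buffer at 0, 15, 30, 45, 60 min, then every 30 min to 3 h (HCl) or 6 h (phosphate). Analysed by reverse-phase C18 HPLC against 10-100 μg/mL calibration curves; triplicate.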

Wistar rats = assay: Evaluation of hepatoprotective potential; format: in vivo; conditions: male Wistar rats, 21 d oral
Procedure, shortened: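 Male Wistar rats (180-200 g), acclimatized 1 wk, randomized into 8 groups of 6. Oral suspensions in 1% sodium CMC for 21 d: INH 150 mg/kg/day, prodrugs and physical mixtures equimolar to INH, saline control. On day 22, rats were fasted overnight, bled retrobulbarly and sacrificed. Endpoints: serum ALT/AST, TG, cholesterol; liver SOD, GSHPx, MDA; blinded H&E histology.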

[8] = In vitro stability in HCl buffer; format: physicochemical; conditions: 0.05 mol/L HCl, 37 °C, till 3 h, HPLC
Procedure, shortened: as §3

[9] = In vivo release studies after oral administration of NI; set-up: species or system Wistar rats
Procedure, shortened: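 Male Wistar rats were fasted 24 h and housed individually in metabolic cages. They received an oral suspension of test compound in 1.0 mL saline, 309 mg/kg (equimolar to INH). EDTA blood was collected at 0 min, every 15 min for 1 h, every 2 h to 10 h, and at 24 h. Samples were spun 5000 rpm at 0-5 °C, methanol-precipitated and analysed by HPLC. Urine and faeces were pooled over 24 h.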

solubility (Aqueous solubility) [mg/mL] | Release of INH in stomach homogenates [5] | % Prodrug hydrolysed [6] [%] | K ± SD (hydrolysis rate constant) [6] [min⁻¹] | half-life [6] [h] | Stability in phosphate buffer, pH 7.4 [7] | Stability in HCl buffer, pH 1.2 [8] | Compound | AST level [1] [U/L] | Liver histopathology findings (rat liver) | ALT level [4] [U/L] | Effect on MDA level (in words) (malondialdehyde (MDA)) | Level of SOD re-established [2] [%] | Level of GSHPx re-established [3] [%] | Hepatoprotective potential assessment (overall) (Wistar rats) | further results
135 (≈ 984 mM) |  |  |  |  |  |  | NNC(=O)c1ccncc1 [INH, isoniazid, reference compound] | 148 ± 7.60 | all these pathological changes were noticed | 144 ± 7.70 | significantly higher |  |  |  | Effect on level of SOD (in words) [2]: significantly lower; Effect on level of GSHPx (in words) [3]: significantly lower
94 (≈ 333 mM) | Negligible | 70.11 | 0.0033 | 3.62 | Stable | Stable | CC(S)C(=O)NCC(=O)NNC(=O)c1ccncc1 (stereo not shown) [MGI, 2-Mercapto-N-{2-oxo-2-[N’-(pyridine-4-carbonyl)-hydrazino]-ethyl}-propionamide] |  | minimal inflammation, with minimal portal triaditis and mild dilation of blood sinusoids |  | better compared to that achieved with MI | 71.98 | 91.83 | moderate effects | 
114 (≈ 425 mM) | Negligible | 86.55 | 0.0051 | 3.02 | Stable | Stable | CSCCC(N)C(=O)NNC(=O)c1ccncc1 (stereo not shown) [MI, Isonicotinic acid N’-(2-amino-4-methylsulfanyl-butyryl)-hydrazide] |  | minimal inflammation, with minimal portal triaditis and mild dilation of blood sinusoids |  |  | 88.69 | 93.87 | moderate effects | 
104 (≈ 368 mM) | Negligible | 94.93 | 0.0034 | 3.89 | Stable | Stable | CC(=O)NC(CS)C(=O)NNC(=O)c1ccncc1 (stereo not shown) [NI, N-{1-mercaptomethyl-2-oxo-2-[N’-(pyridine-4-carbonyl)-hydrazino]-ethyl}-acetamide] | 46 ± 7.30 | reversal of such pathology, with no evidence of necrosis, inflammation or fibrosis | 48 ± 4.50 | better compared to that achieved with MI | 93.39 | 100 | noteworthy effects | INH in urine and faeces samples ([9]; 24 h pooled samples): without any presence; Intact NI in urine and faeces samples ([9]; 24 h pooled samples): not observed; Time at which intact NI completely disappeared from blood ([9]; Wistar rats, blood): 7.5 to 9 h; Time from which concentration of intact NI in blood started declining ([9]; Wistar rats, blood): 5.5 to 6.5 h; Time of appearance of intact NI in blood ([9]; Wistar rats, blood): 2 to 2.5 h

— publication PMC6068850 (World Journal of Hepatology, 2018)
